Assays:
kB1R [1] = target: T1, kB1R (Homo sapiens, UniProt P46663); assay: [3H]DAKD binding and endocytosis assay, cell surface kB1R, HEK293 cells; details: HEK cells stably expressing kB1R and kB2R; 10 min, 37 °C (DAKD 1 μM), no acid wash; 4 nM [3H]DAKD 90 min on ice; n=3
T1 sequence (P46663 1-353): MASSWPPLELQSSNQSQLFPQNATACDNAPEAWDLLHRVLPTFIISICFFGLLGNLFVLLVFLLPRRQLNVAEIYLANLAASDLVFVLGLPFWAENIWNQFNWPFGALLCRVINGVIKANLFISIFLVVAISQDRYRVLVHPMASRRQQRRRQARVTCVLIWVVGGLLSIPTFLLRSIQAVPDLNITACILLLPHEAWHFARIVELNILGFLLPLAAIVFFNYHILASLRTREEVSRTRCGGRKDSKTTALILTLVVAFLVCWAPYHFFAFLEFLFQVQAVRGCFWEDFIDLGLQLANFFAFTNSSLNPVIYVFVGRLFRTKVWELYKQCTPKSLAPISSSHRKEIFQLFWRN
Method in brief: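 Confluent monolayers were rinsed three times in warm PBS and exposed to unlabelled agonist or vehicle (PBS). They were washed with ice-cold PBS, and binding was then done on ice. Cells were washed three times in cold PBS, lysed in 0.2 M NaOH and counted by scintillation. Total binding was taken as label bound in cells given PBS alone.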

kB2R = target: T2, kB2R (Homo sapiens, UniProt P30411); assay: Intracellular Ca2+ response; assay type: cell-based; details: HEK cells stably expressing kB1R and kB2R; first 1 μM DAKD, then 1 μM KD
T2 sequence (P30411 1-391): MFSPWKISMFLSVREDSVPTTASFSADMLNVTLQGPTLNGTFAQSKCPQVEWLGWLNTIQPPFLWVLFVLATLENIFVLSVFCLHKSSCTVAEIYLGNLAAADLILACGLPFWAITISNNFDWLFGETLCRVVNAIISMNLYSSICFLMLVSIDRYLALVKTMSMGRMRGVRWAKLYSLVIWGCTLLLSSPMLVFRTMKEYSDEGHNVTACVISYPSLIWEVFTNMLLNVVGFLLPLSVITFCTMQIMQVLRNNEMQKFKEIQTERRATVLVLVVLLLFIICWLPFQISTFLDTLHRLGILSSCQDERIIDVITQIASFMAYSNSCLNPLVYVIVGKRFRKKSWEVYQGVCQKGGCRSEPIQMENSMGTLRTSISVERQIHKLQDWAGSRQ

kB1R [2] = target: T1, kB1R; assay: [3H]Arachidonic acid release, kB1R-mediated, cells co-expressing kB1R and kB2R; assay type: cell-based; details: stably co-expressing HEK cells (so in the source); 1 μM
Method in brief: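 Cells at ~80% confluence were labelled for 18–24 h in growth medium with 0.1% FBS and 1 μCi/ml [³H]arachidonic acid. They were washed three times in HAM's/F12 buffer (HEPES, NaHCO₃, 0.1% fat-free BSA), then incubated with agonist in that buffer at 37 °C. Released label in the collected medium was counted by liquid scintillation.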

kB1R [3] = target: T1, kB1R; assay: Phosphoinositide turnover; assay type: cell-based; details: stably co-expressing HEK cells; 1 μM
[4] = test system: human lung microvascular endothelial cells (HLMVEC); assay: Transendothelial electrical resistance; assay type: cell-based; details: cytokine-treated HLMVEC; 100 nM; BK in the presence of MGTA; n = 4
Method in brief: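 Primary HLMVEC (passage 3–6) were grown to confluence on gold electrodes coated with 10 μg/ml fibronectin. Cells were cytokine-primed for 16 h with IL-1β plus 100 U/ml IFN-γ, then moved to EBM-2 with 1% FBS for 1 h and impedance-monitored (ECIS) until baseline was stable. BK samples were pretreated with 40 μM MGTA. Cells received ±100 nM BK for 10 min, then 100 nM DAKD or vehicle, with or without 200 μM pyrogallol; TER recorded.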

[5] = test system: GPCRs coupled with Gαq (LPA); assay: Intracellular Ca2+ response to LPA, HEK cells; assay type: cell-based, human
Method in brief: (§1)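 Cross-desensitization in HEK293 cells stably expressing kB1R, loaded with fura-2 (2 μM, 60 min, 37 °C) on polylysine coverslips. Cells were given thrombin or LPA followed by kB1R agonist, or kB1R agonist first and then thrombin or LPA. [Ca²⁺]i was read as 510 nm emission at 340/380 nm excitation.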

kB1R [6] = target: T1, kB1R; assay: Intracellular Ca2+ response; assay type: cell-based; details: for effect of pre-stimulation on kB1R response: kB1R expressing cells, discussion summary
Method in brief: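 Receptor-expressing HEK cells were grown to 80% confluence on polylysine-coated glass coverslips. They were loaded with 2 μM fura-2/AM for 60 min at 37 °C. For pre-stimulation, cells received vehicle or a kinin agonist (e.g. 1 μM BK) for 10 min, then a kB1R agonist. The [Ca²⁺]i rise was quantified as area under the curve and plotted against log dose; n=3, mean ± SE.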

[7] = test system: protease activated receptor; assay: Intracellular Ca2+ response to thrombin, HEK cells; assay type: cell-based, human
Method in brief: as §1

[8] = HEK cells stably expressing kB1R
[9] = HEK cells stably expressing kB1R or kB2R

For des-Arg^9 -HOE-140 [des-Arg-HOE140], the “inhibition of [3H]-DAKD binding, without acid washing” value (kB1R [1]) was ~ 80%.
For des-Arg^10-kallidin [DAKD], the “calcium response to 1 μM KD added after pre-stimulation with kB1R agonist” value (kB2R) was “second robust increase”, the “arachidonic acid release response” value (kB1R [2]) was “responded robustly” and the “inhibition of [3H]-DAKD binding, without acid washing” value (kB1R [1]) was ~ 80%. For the same substance, the IP3 turnover response (kB1R [3]) was “responded robustly”, the “increase in TER” value [4] was “substantial and prolonged” and the “effect of kB1R agonist on calcium response to subsequent LPA” value [5, 8] was “did not reduce the calcium response”.
For lysophosphatidic acid [LPA], the “effect of LPA on kB1R response to subsequent DAKD” value (kB1R [6]; [8]) was “did not decrease the kB1R response”, the “effect of pre-stimulation on kB1R response” value (kB1R [6]) was “did not reduce the kB1R response” and the “increase in [Ca2+]i by LPA” value ([5]; HEK cells expressing kB1R) was “relatively lower calcium response than thrombin”. The “cross-desensitization between kB1R, kB2R and LPA” value [5, 9] was “Lack of cross-desensitization”.
With thrombin the “effect of thrombin on increase in [Ca2+]i induced by subsequent DABK (1 μM)” value (kB1R [6]; [8]) was “did not inhibit the increase in [Ca^2+]i”, the “effect of pre-stimulation on kB1R response” value (kB1R [6]) was “did not reduce the kB1R response” and the “increase in [Ca2+]i by thrombin” value [7, 8] was “large increase in [Ca^2+]i”. For the same substance, the “cross-desensitization between kB1R, kB2R and thrombin” value [7, 9] was “Lack of cross-desensitization”.

— PMC4253050 (Cellular signalling, 2014)
